How the values were obtained:
[1] = Antioxidant activity was determined using trolox equivalent antioxidant capacity assay.; assay type: functional
Method in brief: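 ABTS (1.23 mg/mL) and ABAP (3.96 mg/mL) in 50 mM phosphate buffer pH 7.4 heated 70 °C for 20 min to generate ABTS radical. Test compound (stock in N2-purged DMSO:water 1:1; final DMSO ≤0.25%) incubated with ABTS•+ solution 5 min at 37 °C. Absorbance read at 734 nm. Trolox calibration 0–20 μM; TEAC = mM trolox equivalent to 1 mM compound.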

Rattus norvegicus = species: Rattus norvegicus; experiment: Inhibitory effect on the oxidative degradation of membrane lipids (lipid peroxidation assay) in microsomes of rat.; assay type: functional
Method in brief: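 Liver microsomes from male Wistar rats (200–220 g), washed in 50 mM Tris-HCl pH 7.4 and heat-inactivated at 100 °C ≥2 min, then diluted to 1.5 mg/mL. Peroxidation started with 10 μM FeSO4; final DMSO ≤2.5%. TBA-reactive substances sampled at 0–60 min and absorbance read at 535-600 nm after heating. IC50 interpolated from % inhibition at several concentrations; mean ± SEM, n = 3-5.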

| Structure (SMILES) | IC50 (Rattus norvegicus) [µM] | Activity [1] [mM] |
| --- | --- | --- |
| C[N+](C)(C)CCCCCCOc1c(-c2ccc(O)c(O)c2)oc2ccccc2c1=O | 1.4 | 4.3 |
| C[N+](C)(C)CCCOc1ccc2c(=O)cc(-c3ccc(O)c(O)c3)oc2c1 | 37.3 | 1.9 |
| O=c1c(O)c(-c2ccc(O)c(O)c2)oc2cc(OCCO)ccc12 | 13.8 | 4.9 |
| O=c1c(OCCO)c(-c2ccc(O)c(O)c2)oc2cc(O)ccc12 | 21.7 | 3.4 |
| C[N+](C)(C)CCCCCCCCOc1c(-c2ccc(O)c(O)c2)oc2ccccc2c1=O | 1 | 3.3 |
| O=C(O)COc1c(-c2ccc(O)c(O)c2)oc2ccccc2c1=O | 6.5 | 7.6 |
| COc1c(-c2ccc(O)c(O)c2)oc2ccccc2c1=O | 1.3 | 4.4 |
| C[N+](C)(C)CCCOc1c(-c2ccc(O)c(O)c2)oc2cc(O)ccc2c1=O | 3.8 | 5.1 |
| O=c1cc(-c2ccc(O)c(O)c2)oc2cc(OCCO)ccc12 | 16.4 | 4.3 |
| O=c1c(O)c(-c2ccc(O)c(O)c2)oc2cc(O)ccc12 [FISETIN] | 0.2 | 5.6 |
| CN(C)CCCOc1c(-c2ccc(O)c(O)c2)oc2ccccc2c1=O | 1 | 3.4 |
| O=c1c(O)c(-c2ccc(O)c(O)c2)oc2ccccc12 | 1.8 | 4.5 |

Further molecules by falling IC50 (Rattus norvegicus), results first:

| IC50 (Rattus norvegicus) [µM] | Structure (SMILES) | Activity [1] [mM] |
| --- | --- | --- |
| 11 | O=c1cc(-c2ccc(O)c(O)c2)oc2cc(O)ccc12 | 4.3 |
| 8.1 | CN(C)CCCOc1ccc2c(=O)cc(-c3ccc(O)c(O)c3)oc2c1 | 2.9 |
| 2.5 | COc1ccc2c(=O)cc(-c3ccc(O)c(O)c3)oc2c1 | 3.3 |
| 1.6 | COc1c(-c2ccc(O)c(O)c2)oc2cc(O)ccc2c1=O | 5.9 |
| 1.2 | C[N+](C)(C)CCCOc1c(-c2ccc(O)c(O)c2)oc2ccccc2c1=O | 4.2 |
| 0.6 | O=c1c(OCCO)c(-c2ccc(O)c(O)c2)oc2ccccc12 | 4.4 |
